Measured values pooled from the literature.
Each line is one published result; the experiments were not run side by side.
Target: Serine/threonine-protein kinase mTOR (MTOR, Homo sapiens, UniProt P42345)

CN1CCN(c2cnc3c(C4CCN(C(=O)c5ccc(OC(F)(F)F)cc5N)CC4)ncnc3c2)CC1 — remaining binding (cell-free assay; competition with immobilised ligand; 1 µM): 78%
O=C(NCC1CCOCC1)c1n[nH]cc1NC(=O)c1c(F)cccc1F — remaining binding (binding; competition with immobilised ligand; 1 µM): 100%
C[C@@H](c1ccc(-n2cnc3c(N)ncnc32)cc1)N1CCc2nn(C)c(Cc3ccccc3)c2C1=O — remaining binding (binding; competition with immobilised ligand; 0.1 µM): 83%
C[C@H]1CCN(c2nccc(-c3cnn4ncccc34)n2)C1 — remaining binding (binding; 1 µM): 100%
O=C(O)c1cc(-c2ccc(C3CCNCC3)cc2)c2ccc(-c3ccc(C(F)(F)F)cc3)cc2c1 — remaining binding (cell-free assay; competition with immobilised ligand; 1 µM): 90%
Nc1ncc2c(n1)-c1c([nH]c3ccc(C#CC4CC4)cc13)CCCC2 — remaining binding (binding; competition with immobilised ligand; 1 µM): 100%
COc1cnc(Nc2cccc(S(N)(=O)=O)c2)nc1N1CCN(c2ccccc2)C(=O)C1 — remaining binding (binding; competition with immobilised ligand; 1 µM): 87%
O=C(Nc1ccc(Oc2ccc(F)cc2)cc1)N1CCc2ncccc2[C@H]1c1ccc(F)cc1 — remaining binding (cell-free assay; competition with immobilised ligand; 1 µM): 100%
CC1CCCN1c1nccc(-c2cnn3ncccc23)n1 (stereo not drawn) — remaining binding (binding; 1 µM): 95%
c1ccc(N2CCN(Cc3nc4ccccc4[nH]3)CC2)nc1 — remaining binding (cell-free assay; competition with immobilised ligand; 1 µM): 100%
c1cnn2ncc(-c3ccnc(N4CCC45COC5)n3)c2c1 — remaining binding (binding; 1 µM): 96%
O=C(NCc1ncc(C(F)(F)F)cc1Cl)c1ccc2c(c1)C1(CCS(=O)(=O)CC1)[C@@H](C1CC1)N2S(=O)(=O)c1ccc(F)cc1 — remaining binding (cell-free assay; competition with immobilised ligand; 1 µM): 92%
FC(F)(F)Oc1cccc(-c2cnc3ccc(-c4ccncc4)nn23)c1 — remaining binding (cell-free assay; competition with immobilised ligand; 5 µM): 42%
O=C(NCCCN1CCOCC1)c1ccc(Nc2ncc(Cl)c(-c3ccc(Cl)s3)n2)cc1 — remaining binding (binding; competition with immobilised ligand; 1 µM): 94%
CN(C)c1nccc(-c2cnc3ncccn23)n1 — remaining binding (binding; 1 µM): 79%
CCN1CCN(Cc2ccc(C(=O)Nc3ccc(C)c(Oc4ccc5c(c4)CC(=O)N5)c3)cc2C(F)(F)F)CC1 — remaining binding (binding; competition with immobilised ligand; 1 µM): 100%
O=C(NCCCN1CCOCC1)c1ccc(Nc2nccc(-c3cc4ccccc4s3)n2)cc1 — remaining binding (binding; competition with immobilised ligand; 1 µM): 75%
CN(C)c1ncc(F)c(-c2cnn3ncccc23)n1 — remaining binding (binding; 1 µM): 100%
CN(C)C(=O)Cn1cc(-c2nc(C3(c4ccc(-c5cnc(N)nc5)cc4)CC3)no2)cn1 — remaining binding (cell-free assay; competition with immobilised ligand; 1 µM): 91%
CN(CCCC(F)(F)F)c1nccc(-c2cnn3ncccc23)n1 — remaining binding (binding; 1 µM): 95%
O=C(c1ccc(Nc2ncc(Cl)c(-c3cc4ccccc4s3)n2)cc1)N1CCC(N2CCCC2)CC1 — remaining binding (binding; competition with immobilised ligand; 1 µM): 80%
